The values below come from ChEMBL document CHEMBL3098122, “Synthesis, biological activity and structure-activity relationships of new benzoic acid-based protein tyrosine phosphatase inhibitors endowed with insulinomimetic effects in mouse C2C12 skeletal muscle cells” (Eur J Med Chem, 2014).

Data set [1] has as its target T1, Tyrosine-protein phosphatase non-receptor type 1 (Mus musculus) (UniProt P35821).
T1 sequence (whole entry): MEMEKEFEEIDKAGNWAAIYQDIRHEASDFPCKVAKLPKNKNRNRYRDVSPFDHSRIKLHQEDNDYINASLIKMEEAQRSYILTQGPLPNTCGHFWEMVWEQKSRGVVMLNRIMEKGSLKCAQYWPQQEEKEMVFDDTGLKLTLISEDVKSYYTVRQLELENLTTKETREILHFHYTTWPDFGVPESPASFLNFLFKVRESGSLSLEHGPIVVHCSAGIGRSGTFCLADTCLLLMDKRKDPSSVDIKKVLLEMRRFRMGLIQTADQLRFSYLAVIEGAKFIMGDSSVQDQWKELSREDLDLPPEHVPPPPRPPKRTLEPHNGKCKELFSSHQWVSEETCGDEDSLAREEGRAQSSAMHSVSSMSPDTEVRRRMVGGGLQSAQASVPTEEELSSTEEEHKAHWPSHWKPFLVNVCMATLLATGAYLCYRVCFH
The data set can be described thus: Inhibition of PTP1B in mouse C2C12 cells assessed as increase of insulin receptor beta phosphorylation at 25 uM after 90 mins. Format: cell-based. A digest of the protocol: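 Differentiated, 20 h serum-starved C2C12 myotubes exposed to 25 µM compound (DMSO 1.2% final) for 90 min at 37 °C, insulin 10 nM 30 min as positive control; lysates run on SDS-PAGE, Western blot for phospho-insulin receptor β with actin loading control, densitometry; three replicates, p<0.05 versus control.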

The nature of data set [2]: Cytotoxicity against mouse C2C12 cells expressing PTP1B, TC-PTP, LMW-PTP and insulin receptor assessed as cell viability after 2 hrs by MTT assay. Format: cell-based. Further details: concentration or dose not given beside the values. The settings on record: read-out: Activity. A digest of the protocol:
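C2C12 myoblasts differentiated 4 days in DMEM with 2% horse serum, serum-starved 20 h; myotubes then given MTT (0.5 mg/ml final) for 2 h at 37 °C, lysed in DMSO, formazan read at 570 nm; three replicates relative to control.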

The target in data set [3] is T2, Tyrosine-protein phosphatase non-receptor type 1 (Homo sapiens, UniProt P18031).
T2 sequence (P18031 whole entry): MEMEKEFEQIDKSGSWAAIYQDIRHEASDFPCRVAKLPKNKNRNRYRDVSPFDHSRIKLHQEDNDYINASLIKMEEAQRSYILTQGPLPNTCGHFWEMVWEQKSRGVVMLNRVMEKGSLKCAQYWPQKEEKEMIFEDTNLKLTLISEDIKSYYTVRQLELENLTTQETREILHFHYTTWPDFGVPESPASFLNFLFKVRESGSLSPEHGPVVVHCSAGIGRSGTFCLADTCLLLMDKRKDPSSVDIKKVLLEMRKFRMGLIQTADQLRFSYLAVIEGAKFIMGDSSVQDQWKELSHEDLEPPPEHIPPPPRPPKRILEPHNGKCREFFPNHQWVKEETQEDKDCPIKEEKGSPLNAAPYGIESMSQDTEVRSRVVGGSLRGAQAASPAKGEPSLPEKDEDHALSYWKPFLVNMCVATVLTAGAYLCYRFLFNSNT
The data set can be described thus: Competitive inhibition of human recombinant PTP1B expressed in Escherichia coli TB1 using p-nitrophenylphosphate as substrate by Double reciprocal plot analysis. A digest of the protocol:
(§1)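 PTP1B (human, GST fusion from pGEX-2T in E. coli TB1, thrombin-cleaved, gel-filtered) assayed at 37 °C, pH 7.0 β,β-dimethylglutarate buffer with 1 mM EDTA and 5 mM DTT, p-nitrophenylphosphate at seven final concentrations (0.5–25 mM) with increasing inhibitor; KOH-stopped, A400. Inhibition type from double reciprocal plots; Ki from apparent Km vs inhibitor concentration; triplicate initial rates.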

In data set [4] the target is T3, Tyrosine-protein phosphatase non-receptor type 1 (Homo sapiens) (UniProt P18031).
T3 sequence (whole entry): T2 sequence (P18031 whole entry)
The experiment in a line: Reversible inhibition of human recombinant PTP1B expressed in Escherichia coli TB1 using p-nitrophenylphosphate as substrate assessed as residual activity at 25 times IC50 after 1 hr measured after 400 fold dilution. A digest of the protocol:
(§2)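 Reversibility: PTP1B preincubated 1 h at 37 °C with at least 25-fold […], DMSO in controls; mixture then diluted 400-fold in assay buffer and residual activity measured on p-nitrophenylphosphate; three replicates, mean ± SE.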

Data set [5] is filed under the species Homo sapiens. The data set can be described thus: Selectivity ratio of IC50 for TC-PTP (unknown origin) to IC50 for human recombinant PTP1B. A digest of the protocol: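 Commercial T-cell PTP assayed on p-nitrophenylphosphate at 37 °C, pH 7.0 β,β-dimethylglutarate buffer with 1 mM EDTA and 5 mM DTT; stopped with 1 M KOH, absorbance at 400 nm; IC50 from ratio of activity with and without inhibitor versus inhibitor concentration. Ratio lines pair this with recombinant human PTP1B measured the same way.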

The species named for data set [6] is Homo sapiens. The experiment in a line: Selectivity ratio of IC50 for human recombinant LMW-PTP IF2 to IC50 for human recombinant LMW-PTP IF1.
Data set [7] is filed under the species Homo sapiens. The data set can be described thus: Selectivity ratio of IC50 for human recombinant LMW-PTP IF2 to IC50 for human recombinant PTP1B.
The species named for data set [8] is Homo sapiens. The experiment in a line: Selectivity ratio of IC50 for human recombinant LMW-PTP IF1 to IC50 for human recombinant PTP1B.
For data set [9], the target named is T4, Low molecular weight phosphotyrosine protein phosphatase (Homo sapiens, UniProt P24666).
T4 sequence (P24666 whole entry): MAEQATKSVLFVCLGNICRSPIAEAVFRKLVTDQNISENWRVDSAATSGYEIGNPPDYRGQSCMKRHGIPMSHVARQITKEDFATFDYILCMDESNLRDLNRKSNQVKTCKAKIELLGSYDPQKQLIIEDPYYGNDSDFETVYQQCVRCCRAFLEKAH
The data set can be described thus: Inhibition of human recombinant LMW-PTP IF2 expressed in Escherichia coli TB1 using p-nitrophenylphosphate as substrate.

The target in data set [10] is T2, Tyrosine-protein phosphatase non-receptor type 1. The data set can be described thus: Inhibition of human recombinant PTP1B expressed in Escherichia coli TB1 using p-nitrophenylphosphate as substrate.
The target of data set [11] is T4, Low molecular weight phosphotyrosine protein phosphatase. The data set can be described thus: Inhibition of human recombinant LMW-PTP IF1 expressed in Escherichia coli TB1 using p-nitrophenylphosphate as substrate.
Data set [12] deals with T5, Tyrosine-protein phosphatase non-receptor type 2 (Homo sapiens, UniProt P17706).
T5 sequence (P17706 whole entry): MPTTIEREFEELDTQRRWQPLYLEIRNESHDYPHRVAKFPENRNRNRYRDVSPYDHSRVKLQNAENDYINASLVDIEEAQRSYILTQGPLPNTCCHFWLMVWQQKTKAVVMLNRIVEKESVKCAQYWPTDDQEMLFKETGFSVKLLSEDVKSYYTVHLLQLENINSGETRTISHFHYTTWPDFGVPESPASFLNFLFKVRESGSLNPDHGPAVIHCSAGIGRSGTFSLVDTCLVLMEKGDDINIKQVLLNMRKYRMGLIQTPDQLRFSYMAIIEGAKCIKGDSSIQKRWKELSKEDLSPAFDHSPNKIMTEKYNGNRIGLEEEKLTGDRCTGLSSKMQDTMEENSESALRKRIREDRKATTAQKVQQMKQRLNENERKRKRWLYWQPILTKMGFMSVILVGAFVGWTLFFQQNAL
The data set can be described thus: Inhibition of TC-PTP (unknown origin) purchased from New England Biolabs using p-nitrophenylphosphate as substrate.

For data set [13], the target named is T2, Tyrosine-protein phosphatase non-receptor type 1. The experiment in a line: Mixed type inhibition of human recombinant PTP1B expressed in Escherichia coli TB1 using p-nitrophenylphosphate as substrate by Double reciprocal plot analysis. A digest of the protocol:
as §1

Data set [14] deals with T3, Tyrosine-protein phosphatase non-receptor type 1 (Homo sapiens). The experiment in a line: Partial reversible inhibition of human recombinant PTP1B expressed in Escherichia coli TB1 using p-nitrophenylphosphate as substrate assessed as residual activity at 25 times IC50 after 1 hr measured after 400 fold dilution. A digest of the protocol: as §2
Data set [15] has as its target T1, Tyrosine-protein phosphatase non-receptor type 1 (Mus musculus). The data set can be described thus: Inhibition of PTP1B in mouse C2C12 cells assessed as increase of 2-deoxy-D-1,2-[3H]-glucose at 25 uM after 90 mins by beta-scintillation counting. Format: cell-based. A digest of the protocol: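 Serum-starved differentiated C2C12 myotubes treated 90 min with 25 µM compound (1.2% DMSO) or 30 min with 10 nM insulin, then 0.1 µCi 2-deoxy-D-[1,2-3H]glucose in Ringer-Hepes for 15 min at 37 °C; cold PBS wash, 0.2 M NaOH lysis, scintillation counting normalized to Bradford protein; three replicates.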

The target in data set [16] is T2, Tyrosine-protein phosphatase non-receptor type 1. The experiment in a line: Noncompetitive inhibition of human recombinant PTP1B expressed in Escherichia coli TB1 using p-nitrophenylphosphate as substrate by Double reciprocal plot analysis. A digest of the protocol:
as §1

Structures are written as SMILES. The source made the active and inactive calls. No cut-off for these calls is given here. A value given as a limit tells only on which side of the number the result lay.

Broadly, the Ki is the dissociation constant of the complex between target and ligand, obtained from inhibition or displacement. Broadly, the IC50 is the concentration that gives 50% inhibition. Regarding `COc1ccc(/C=C2\S/C(=N\c3ccccc3)N(Cc3ccc(C(=O)O)cc3)C2=O)cc1OCCc1ccccc1`, the inhibition result in data set [1] is “Active”. Besides, in [2], the viability at 2 h is ≥ 80%. The inhibition constant (Ki) in data set [3] amounted to 1.5 µM. Also, in data set [4], the Activity was found to be 80%. The Ratio IC50 was 2 in the data set filed under Homo sapiens [5], > 2 in the data set filed under Homo sapiens [6], > 2 in the data set listed under Homo sapiens [7] and > 2 in the data set filed under Homo sapiens [8]. Further, the concentration for half-maximal inhibition (IC50) in data set [9] is > 50 µM; in data set [10], 1.7 µM; in [11] it was 17.2 µM; in [12], 4.3 µM.

Turning to `O=C(O)c1ccc(CN2C(=O)/C(=C/c3ccc(OCCc4ccccc4)cc3)S/C2=N\c2ccccc2)cc1`, the inhibition entry in [1] was “Active”. Further, the viability at 2 h in data set [2] is ≥ 80%. In addition, the Ki in data set [13] is 0.5 µM. For the same compound, the Activity in data set [14] was determined as 50%. Moreover, the Ratio IC50 in the data set filed under Homo sapiens [6], in the data set listed under Homo sapiens [7] and in the data set listed under Homo sapiens [8] was > 2 each time. Also, the concentration for half-maximal inhibition (IC50) in [9] came out at 8.9 µM; in [10], 1.5 µM; in [11], 4 µM; in data set [12] it was 0.7 µM.

For `COc1cc(/C=C2\SC(=O)N(Cc3ccc(C(=O)O)cc3)C2=O)ccc1OCCc1ccccc1`, the inhibition result in data set [15] and in data set [1] was “Active” each time. Besides, in [2], the viability at 2 h is ≥ 80%. Further, the Ki in data set [16] is 1.4 µM. Besides, the Activity in data set [4] was 80%. Also, the Ratio IC50 in the data set filed under Homo sapiens [5] is 2; in the data set filed under Homo sapiens [6] it was > 2; in the data set listed under Homo sapiens [7] it was > 2; in the data set filed under Homo sapiens [8] it was > 2. Also, the half-inhibitory concentration (IC50) in data set [9] was > 50 µM; in data set [10] it was 1.1 µM; in data set [11] it was 10.8 µM; in [12] it was 3.5 µM.

Regarding `O=C(O)c1ccc(CN2C(=O)S/C(=C\c3ccc(OCCc4ccccc4)cc3)C2=O)cc1`, in [2], the viability at 2 h is ≥ 80%. Besides, the inhibition constant Ki in [13] was 2.3 µM. The Activity in [4] turned out to be 80%. Moreover, the Ratio IC50 in the data set filed under Homo sapiens [5] is 2; in the data set listed under Homo sapiens [6] it was > 2; in the data set listed under Homo sapiens [7], > 2; in the data set filed under Homo sapiens [8] it was > 2. Besides, the concentration for half-maximal inhibition (IC50) is > 50 µM in [9], 2.6 µM in data set [10], 20.1 µM in data set [11] and 5.9 µM in data set [12].

Turning to `COc1cc(/C=C2\S/C(=N\c3ccccc3)N(Cc3ccc(C(=O)O)cc3)C2=O)ccc1OCCc1ccccc1`, the inhibition entry in data set [1] was “Active”. Further, the viability at 2 h in data set [2] was ≥ 80%. In addition, the Ki in data set [13] is 1.5 µM. Besides, in data set [4], the Activity worked out at 80%. Further, the Ratio IC50 in the data set listed under Homo sapiens [6], in the data set filed under Homo sapiens [7] and in the data set listed under Homo sapiens [8] was > 2 in each case. Further, the concentration for half-maximal inhibition (IC50) in data set [9] was 19.7 µM; in data set [10], 2.8 µM; in data set [11] it was 10.7 µM; in data set [12], 3.4 µM.

For the compound `O=C(O)c1ccc(CN2C(=O)/C(=C/c3ccc(OCc4ccccc4)c(F)c3)S/C2=N\c2ccccc2)cc1`, the inhibition result in data set [15] and in [1] was “Active” in each case. Further, the viability at 2 h in [2] was ≥ 80%. In addition, in data set [14], the Activity was 50%. In addition, the Ratio IC50 in the data set filed under Homo sapiens [6], in the data set listed under Homo sapiens [7] and in the data set listed under Homo sapiens [8] was > 2 each time. The IC50 worked out at 15.5 µM in [9], 2.2 µM in data set [10], 3.3 µM in data set [11] and 0.8 µM in data set [12].
